Experimental findings from ChEMBL document CHEMBL1147132, “Structure-activity relationship studies of gonadotropin-releasing hormone antagonists containing S-aryl/alkyl norcysteines and their oxidized derivatives” (J Med Chem, 2007) are described below.

≈ marks a conversion by molar mass, not a printed value.

The target in data set [1] is T1, Gonadotropin-releasing hormone receptor (Homo sapiens, UniProt P30968).
T1 sequence (P30968 whole entry): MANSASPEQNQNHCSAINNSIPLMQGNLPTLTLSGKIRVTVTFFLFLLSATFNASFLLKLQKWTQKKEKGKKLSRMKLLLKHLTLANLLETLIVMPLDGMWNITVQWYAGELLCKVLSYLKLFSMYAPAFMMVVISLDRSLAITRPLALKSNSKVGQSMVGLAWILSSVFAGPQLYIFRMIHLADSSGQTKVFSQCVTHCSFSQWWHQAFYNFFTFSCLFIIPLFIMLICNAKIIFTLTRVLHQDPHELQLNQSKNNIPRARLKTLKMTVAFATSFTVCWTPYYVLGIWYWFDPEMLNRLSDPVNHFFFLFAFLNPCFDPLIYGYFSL
The data set is described as follows: Antagonist activity at human GnRHR expressed in HEK293 cells assessed as inhibition of GnRH-induced luciferase response by reporter gene assay. The format is functional, cell-based. The procedure, abridged:
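HEK293 cells stably expressing cloned human GnRHR and an LH alpha-subunit-promoter luciferase reporter, plated overnight. Compound in 1% DMSO was added 10 min before GnRH (1 nM final), then ≥5 h at 37 °C, 5% CO2, then luminescence. 11 half-log concentrations in duplicate. IC50 from four-parameter logistic fit, reported as geometric mean of ≥2 experiments.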

Data set [2] can be described thus: Solubility in 5% mannitol. The format is physicochemical.
The target in data set [3] is T2, Gonadotropin-releasing hormone receptor (Homo sapiens) (UniProt P30968).
T2 sequence (whole entry): T1 sequence (P30968 whole entry)
Kind of data set: Antagonist activity at human GnRHR expressed in COS7 cells assessed as inhibition of GnRH-stimulated inositol phosphate production after 2 hrs. The format is functional, cell-based. The settings on record: COS-7, filed as antagonist. The procedure, abridged:
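COS-7 cells transiently transfected with WT hGnRH-R cDNA, labelled 18 h at 37 °C with 4 μCi/mL [3H]myo-inositol in inositol-free DMEM. Cells were washed in medium with 5 mM LiCl, then co-incubated 2 h at 37 °C with 10−8 M GnRH plus analogue at 10−8 to 10−5 M. IP was measured by Dowex anion-exchange and scintillation counting. Triplicate, repeated three or more times.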

For the compound `CC(=O)Nc1ccc(C[C@H](NC(=O)[C@H](CO)NC(=O)[C@@H](Cc2cccnc2)NC(=O)[C@@H](Cc2ccc(Cl)cc2)NC(=O)[C@@H](Cc2ccc3ccccc3c2)NC(C)=O)C(=O)N[C@H](Cc2ccc(NC(C)=O)cc2)C(=O)N[C@@H](CC(C)C)C(=O)N[C@@H](CCCCNC(C)C)C(=O)N2CCC[C@H]2C(=O)N[C@H](C(N)=O)[S+](C)[O-])cc1` (stereo partly drawn), the IC50 in data set [1] is on record as 0.87 nM (antagonist). In addition, the solubility in data set [2] stood at 50 mg/mL (≈ 31.6 mM).
Consider `CC(=O)Nc1ccc(C[C@H](NC(=O)[C@H](NC(=O)[C@@H](Cc2cccnc2)NC(=O)[C@@H](Cc2ccc(Cl)cc2)NC(=O)[C@@H](Cc2ccc3ccccc3c2)NC(C)=O)[S+](C)[O-])C(=O)N[C@H](Cc2ccc(NC(C)=O)cc2)C(=O)N[C@@H](CC(C)C)C(=O)N[C@@H](CCCCNC(C)C)C(=O)N2CCC[C@H]2C(=O)N[C@H](C)C(N)=O)cc1` (stereo partly drawn), for which, in data set [1], the half-inhibitory concentration (IC50) is on record as 6.9 nM (antagonist). Also, in data set [2], the concentration in solution (solubility) came to 50 mg/mL (≈ 31.9 mM).
The corresponding values for `CC(=O)Nc1ccc(C[C@H](NC(=O)[C@H](CO)NC(=O)[C@@H](Cc2cccnc2)NC(=O)[C@@H](Cc2ccc(Cl)cc2)NC(=O)[C@@H](Cc2ccc3ccccc3c2)NC(C)=O)C(=O)N[C@H](Cc2ccc(NC(C)=O)cc2)C(=O)N[C@@H](CC(C)C)C(=O)N[C@@H](CCCCNC(C)C)C(=O)N2CCC[C@H]2C(=O)N[C@@H](C(N)=O)[S+](C)[O-])cc1` (stereo partly drawn) are 0.83 nM (antagonist) and 50 mg/mL (≈ 31.6 mM).
The corresponding values for `CC(=O)Nc1ccc(C[C@H](NC(=O)[C@H](CO)NC(=O)[C@@H](CCC(N)=O)NC(=O)[C@@H](Cc2ccc(Cl)cc2)NC(=O)[C@@H](Cc2ccc3ccccc3c2)NC(C)=O)C(=O)N[C@H](Cc2ccc(NC(C)=O)cc2)C(=O)N[C@@H](C(=O)N[C@@H](CCCCNC(C)C)C(=O)N2CCC[C@H]2C(=O)N[C@H](C)C(N)=O)[S+]([O-])C(C)C)cc1` (stereo partly drawn) are 85 nM (antagonist) and 50 mg/mL (≈ 32.3 mM).
The corresponding values for `CC(=O)Nc1ccc(C[C@H](NC(=O)[C@@H](NC(=O)[C@@H](Cc2cccnc2)NC(=O)[C@@H](Cc2ccc(Cl)cc2)NC(=O)[C@@H](Cc2ccc3ccccc3c2)NC(C)=O)[S+](C)[O-])C(=O)N[C@H](Cc2ccc(NC(C)=O)cc2)C(=O)N[C@@H](CC(C)C)C(=O)N[C@@H](CCCCNC(C)C)C(=O)N2CCC[C@H]2C(=O)N[C@H](C)C(N)=O)cc1` (stereo partly drawn) are 4.6 nM (antagonist) and 50 mg/mL (≈ 31.9 mM).
On to `CS[C@@H](NC(=O)[C@@H](Cc1cccnc1)NC(=O)[C@@H](Cc1ccc(Cl)cc1)NC(=O)[C@@H](Cc1ccc2ccccc2c1)NC(C)=O)C(=O)N[C@@H](Cc1ccc(NC(C)=O)cc1)C(=O)N[C@H](Cc1ccc(NC(C)=O)cc1)C(=O)N[C@@H](CC(C)C)C(=O)N[C@@H](CCCCNC(C)C)C(=O)N1CCC[C@H]1C(=O)N[C@H](C)C(N)=O`, for which the IC50 in data set [1] is 25 nM (antagonist). The same compound showed a solubility in data set [2] of 50 mg/mL (≈ 32.3 mM). Besides, the Activity result in data set [3] was “Antagonist”.
On to `CC(=O)Nc1ccc(C[C@H](NC(=O)[C@H](CO)NC(=O)[C@@H](Cc2cccnc2)NC(=O)[C@@H](Cc2ccc(Cl)cc2)NC(=O)[C@@H](Cc2ccc3ccccc3c2)NC(C)=O)C(=O)N[C@H](Cc2ccc(NC(C)=O)cc2)C(=O)N[C@H](SC(C)C)C(=O)N[C@@H](CCCCNC(C)C)C(=O)N2CCC[C@H]2C(=O)N[C@H](C)C(N)=O)cc1`, for which the concentration for half-maximal inhibition (IC50) in data set [1] is on record as 0.81 nM (antagonist). This compound also gave a solubility in data set [2] of 50 mg/mL (≈ 32.2 mM). Further, the Activity result in data set [3] is “Antagonist”.
`CC(=O)Nc1ccc(C[C@H](NC(=O)[C@H](CO)NC(=O)[C@@H](CCC(N)=O)NC(=O)[C@@H](Cc2ccc(Cl)cc2)NC(=O)[C@@H](Cc2ccc3ccccc3c2)NC(C)=O)C(=O)N[C@H](Cc2ccc(NC(C)=O)cc2)C(=O)N[C@@H](SC(C)C)C(=O)N[C@@H](CCCCNC(C)C)C(=O)N2CCC[C@H]2C(=O)N[C@H](C)C(N)=O)cc1`: in data set [1], the IC50 is on record as 6.2 nM (antagonist). The solubility in data set [2] turned out to be 50 mg/mL (≈ 32.7 mM).
`CC(=O)Nc1ccc(C[C@H](NC(=O)[C@H](CO)NC(=O)[C@@H](CCC(N)=O)NC(=O)[C@@H](Cc2ccc(Cl)cc2)NC(=O)[C@@H](Cc2ccc3ccccc3c2)NC(C)=O)C(=O)N[C@H](Cc2ccc(NC(C)=O)cc2)C(=O)N[C@H](C(=O)N[C@@H](CCCCNC(C)C)C(=O)N2CCC[C@H]2C(=O)N[C@H](C)C(N)=O)S(=O)(=O)C(C)C)cc1`: the IC50 in data set [1] is 3810 nM (antagonist). The solubility in data set [2] is 50 mg/mL (≈ 32 mM).
In the same order, the values of `CC(=O)Nc1ccc(C[C@H](NC(=O)[C@H](CO)NC(=O)[C@@H](CCC(N)=O)NC(=O)[C@@H](Cc2ccc(Cl)cc2)NC(=O)[C@@H](Cc2ccc3ccccc3c2)NC(C)=O)C(=O)N[C@H](Cc2ccc(NC(C)=O)cc2)C(=O)N[C@H](C(=O)N[C@@H](CCCCNC(C)C)C(=O)N2CCC[C@H]2C(=O)N[C@H](C)C(N)=O)[S+]([O-])C(C)C)cc1` (stereo partly drawn) are 13 nM (antagonist) and 50 mg/mL (≈ 32.3 mM).
The corresponding values for `CC(=O)Nc1ccc(C[C@H](NC(=O)[C@H](CO)NC(=O)[C@@H](Cc2cccnc2)NC(=O)[C@@H](Cc2ccc(Cl)cc2)NC(=O)[C@@H](Cc2ccc3ccccc3c2)NC(C)=O)C(=O)N[C@H](Cc2ccc(NC(C)=O)cc2)C(=O)N[C@@H](C(=O)N[C@@H](CCCCNC(C)C)C(=O)N2CCC[C@H]2C(=O)N[C@H](C)C(N)=O)[S+]([O-])C(C)C)cc1` (stereo partly drawn) are 3 nM (antagonist) and 50 mg/mL (≈ 31.9 mM).
As for `CC(=O)Nc1ccc(C[C@H](NC(=O)[C@H](CO)NC(=O)[C@@H](CCC(N)=O)NC(=O)[C@@H](Cc2ccc(Cl)cc2)NC(=O)[C@@H](Cc2ccc3ccccc3c2)NC(C)=O)C(=O)N[C@H](Cc2ccc(NC(C)=O)cc2)C(=O)N[C@H](SC(C)C)C(=O)N[C@@H](CCCCNC(C)C)C(=O)N2CCC[C@H]2C(=O)N[C@H](C)C(N)=O)cc1`, the IC50 in data set [1] was 39 nM (antagonist). For the same compound, the concentration in solution in data set [2] (solubility) came to 50 mg/mL (≈ 32.7 mM).
In the same order, the values of `CC(=O)Nc1ccc(C[C@H](NC(=O)[C@H](CO)NC(=O)[C@@H](CCC(N)=O)NC(=O)[C@@H](Cc2ccc(Cl)cc2)NC(=O)[C@@H](Cc2ccc3ccccc3c2)NC(C)=O)C(=O)N[C@H](Cc2ccc(NC(C)=O)cc2)C(=O)N[C@@H](C(=O)N[C@@H](CCCCNC(C)C)C(=O)N2CCC[C@H]2C(=O)N[C@H](C)C(N)=O)S(=O)(=O)C(C)C)cc1` are 2000 nM (antagonist) and 50 mg/mL (≈ 32 mM).

Usually IC50 stands for the concentration that gives 50% inhibition. What is called solubility is the dissolved amount per volume that the medium holds. The low end stands for a poorly soluble substance, the high end for a readily soluble substance.
